Measurements published in ChEMBL document CHEMBL1156534, “Hemopressin is an inverse agonist of CB1 cannabinoid receptors” (Proc Natl Acad Sci U S A, 2007).
Calls of active or inactive are those of the source.

Key:
[1] = biological target: Mu-type opioid receptor (Homo sapiens) (UniProt P35372); assay: Antagonist activity at mu opioid receptor expressed in HEK293 cells assessed as blockade of secreted alkaline phosphatase activity at 1 uM after 6 hrs relative to control; format: functional, cell-based
Method in brief: (§1)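 HEK-293 cells transiently co-transfected with pCRE-SeAP and a Flag-tagged receptor, 30,000 cells/well on poly-L-lysine. They were serum-starved 16–18 h, then exposed 6 h in serum-free medium to 10 μM forskolin (omitted for β2) plus the receptor agonist (100 nM), with or without peptide (1 μM). Heat-treated supernatant SeAP was read by CSPD chemiluminescence. Mean ± SEM, n = 6.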

[2] = biological target: Cannabinoid receptor 1 (Homo sapiens) (UniProt P21554); assay: Antagonist activity at CB1 receptor expressed in HEK293 cells assessed as blockade of secreted alkaline phosphatase activity at 1 uM after 6 hrs relative to control; format: functional, cell-based
Method in brief: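 HEK-293 cells transfected with 5 μg pCRE-SeAP plus 1 μg Flag-tagged CB₁ or CB₂ receptor, 30,000 cells/well, serum-starved 16–18 h. Stimulated 6 h in serum-free medium with 10 μM forskolin and 100 nM agonist, without or with 1 μM test peptide. Supernatant diluted in pH 7.2 buffer, heated 65°C 20 min, then CSPD chemiluminescence read. Mean ± SEM, n = 6.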

Cannabinoid receptor 1 = Cannabinoid receptor 1 (Rattus norvegicus, UniProt P20272); assay: Displacement of [3H]SR141716 from Long-Evans rat striatal membrane CB1 receptor
[3] = biological target: Cannabinoid receptor 2 (Homo sapiens) (UniProt P34972); assay: Antagonist activity at CB2 receptor expressed in Neuro 2A cells assessed as blockade of Hu210-mediated increase in number of neurite outgrowth at 10 uM after 16 hrs; format: functional, cell-based
Method in brief: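 Neuro 2A cells transfected with Flag-tagged CB1 or CB2 were exposed 16 h in 0.1% FBS medium to 100 nM Hu-210 with or without 10 μM peptide. The percentage of cells extending neurites was scored and normalized to untreated cells (100%). Mean ± SE of triplicate experiments.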

Rattus norvegicus [4] = assay: Antihyperalgesic effects in Wistar rat assessed as reduction of carrageenan-induced paw pressure at 10 ug/kg, intraplantar after 3 hrs; format: functional, organism-based
Method in brief: (§2)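 Male Wistar rats (200 g) received carrageenan 200 μg/paw intraplantar in saline into the right hind paw. Peptide was given at the same time: intraplantar 10 μg/paw, intrathecal 0.5 or 5 μg/kg, or oral 50 or 100 μg/kg; saline-treated rats served as controls. Paw-pressure withdrawal threshold (force ramp 16 g/s) was read at 0 and 3 h. n = 6–8.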

Rattus norvegicus [5] = assay: Antihyperalgesic effects in Wistar rat assessed as reduction of carrageenan-induced paw pressure at 0.5 ug/kg, intrathecal after 3 hrs; format: functional, organism-based; method in brief: as §2
[6] = biological target: Cannabinoid receptor 1 (Homo sapiens) (UniProt P21554); assay: Antagonist activity at CB1 receptor expressed in HEK293 cells assessed as blockade of Hu210-mediated decrease in secreted alkaline phosphatase activity at 1 uM after 6 hrs relative to control; format: functional, cell-based; method in brief: as §1
[7] = biological target: Cannabinoid receptor 2 (Homo sapiens) (UniProt P34972); assay: Antagonist activity at CB2 receptor expressed in HEK293 cells assessed as blockade of Hu210-mediated decrease in secreted alkaline phosphatase activity at 1 uM after 6 hrs relative to control; format: functional, cell-based; method in brief: as §1
[8] = biological target: Mu-type opioid receptor (Homo sapiens) (UniProt P35372); assay: Antagonist activity at mu opioid receptor expressed in HEK293 cells assessed as blockade of DAMGO-mediated decrease in secreted alkaline phosphatase activity at 1 uM after 6 hrs relative to control; format: functional, cell-based; method in brief: as §1
[9] = biological target: Delta-type opioid receptor (Homo sapiens) (UniProt P41143); assay: Antagonist activity at delta opioid receptor expressed in HEK293 cells assessed as blockade of deltorphin 2-mediated decrease in secreted alkaline phosphatase activity at 1 uM after 6 hrs relative to control; format: functional, cell-based; method in brief: as §1
[10] = biological target: Cannabinoid receptor 1 (Homo sapiens) (UniProt P21554); assay: Antagonist activity at flag tagged recombinant CB1 receptor expressed in HEK293 cells assessed as blockade of Hu210-induced increase in phospho ERK1/2 level; format: functional, cell-based
Method in brief: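 HEK-293 cells expressing Flag-tagged CB1 (2 × 10⁶ cells/well) were stimulated for 5 min with 100 nM Hu-210, with or without 10 μM antagonist. Phospho-ERK1/2 was quantified relative to untreated cells (100%). Mean ± SE of triplicate experiments.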

[11] = biological target: T1, B2 bradykinin receptor (Homo sapiens) (UniProt P30411); assay: Antagonist activity at B2 bradykinin receptor expressed in SKNSH cells at 100 nM by ELISA; format: functional, cell-based; design: scale not given: the % may be the effect or the level left
T1 sequence (whole entry): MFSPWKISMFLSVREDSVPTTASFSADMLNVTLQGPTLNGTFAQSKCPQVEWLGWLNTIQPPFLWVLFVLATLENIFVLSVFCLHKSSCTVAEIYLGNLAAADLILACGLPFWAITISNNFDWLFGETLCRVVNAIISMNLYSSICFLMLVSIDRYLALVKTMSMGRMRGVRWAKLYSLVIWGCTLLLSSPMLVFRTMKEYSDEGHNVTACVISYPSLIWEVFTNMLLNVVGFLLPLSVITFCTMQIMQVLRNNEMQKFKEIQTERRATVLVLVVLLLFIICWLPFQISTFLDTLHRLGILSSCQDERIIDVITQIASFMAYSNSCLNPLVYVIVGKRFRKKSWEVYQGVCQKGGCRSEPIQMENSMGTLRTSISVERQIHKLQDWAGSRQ

[12] = biological target: Delta-type opioid receptor (Homo sapiens) (UniProt P41143); assay: Antagonist activity at delta opioid receptor expressed in HEK293 cells assessed as blockade of secreted alkaline phosphatase activity at 1 uM after 6 hrs relative to control; format: functional, cell-based; method in brief: as §1
[13] = biological target: T2, Type-1 angiotensin II receptor (Homo sapiens) (UniProt P30556); assay: Antagonist activity at AT1 angiotensin receptor expressed in HEK293 cells assessed as blockade of secreted alkaline phosphatase activity at 1 uM after 6 hrs relative to control; format: functional, cell-based; method in brief: as §1
T2 sequence (whole entry): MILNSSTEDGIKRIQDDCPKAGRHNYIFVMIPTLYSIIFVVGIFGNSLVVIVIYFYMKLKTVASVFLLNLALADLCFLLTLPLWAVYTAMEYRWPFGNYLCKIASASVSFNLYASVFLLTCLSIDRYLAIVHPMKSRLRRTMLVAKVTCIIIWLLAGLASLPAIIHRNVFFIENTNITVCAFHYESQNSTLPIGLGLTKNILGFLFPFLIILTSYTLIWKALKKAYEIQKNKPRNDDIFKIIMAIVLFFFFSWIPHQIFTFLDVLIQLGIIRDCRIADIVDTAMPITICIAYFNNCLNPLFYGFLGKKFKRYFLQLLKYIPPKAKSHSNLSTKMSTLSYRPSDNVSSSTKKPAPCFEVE

[14] = biological target: Beta-2 adrenergic receptor (Homo sapiens) (UniProt P07550); assay: Antagonist activity at beta2 adrenergic receptor expressed in HEK293 cells assessed as blockade of […] in secreted alkaline phosphatase activity at 1 uM after 6 hrs relative to control; format: functional, cell-based; method in brief: as §1
[15] = biological target: T2, Type-1 angiotensin II receptor (Homo sapiens); assay: Antagonist activity at AT1 angiotensin receptor expressed in HEK293 cells assessed as blockade of angiotensin 2-mediated decrease in secreted alkaline phosphatase activity at 1 uM after 6 hrs relative to control; format: functional, cell-based; method in brief: as §1
[16] = biological target: T2, Type-1 angiotensin II receptor (Homo sapiens); assay: Antagonist activity at AT1 angiotensin receptor expressed in SKNSH cells at 100 nM by ELISA relative to control; format: functional, cell-based; design: scale not given: the % may be the effect or the level left
[17] = biological target: Beta-2 adrenergic receptor (Homo sapiens) (UniProt P07550); assay: Antagonist activity at beta2 adrenergic receptor expressed in SKNSH cells assessed as blockade of isoproterenol-induced increase in antibody recognition at 100 nM by ELISA relative to control; format: functional, cell-based; design: scale not given: the % may be the effect or the level left

Cannabinoid receptor 1 (Homo sapiens), sequence (P21554 whole entry): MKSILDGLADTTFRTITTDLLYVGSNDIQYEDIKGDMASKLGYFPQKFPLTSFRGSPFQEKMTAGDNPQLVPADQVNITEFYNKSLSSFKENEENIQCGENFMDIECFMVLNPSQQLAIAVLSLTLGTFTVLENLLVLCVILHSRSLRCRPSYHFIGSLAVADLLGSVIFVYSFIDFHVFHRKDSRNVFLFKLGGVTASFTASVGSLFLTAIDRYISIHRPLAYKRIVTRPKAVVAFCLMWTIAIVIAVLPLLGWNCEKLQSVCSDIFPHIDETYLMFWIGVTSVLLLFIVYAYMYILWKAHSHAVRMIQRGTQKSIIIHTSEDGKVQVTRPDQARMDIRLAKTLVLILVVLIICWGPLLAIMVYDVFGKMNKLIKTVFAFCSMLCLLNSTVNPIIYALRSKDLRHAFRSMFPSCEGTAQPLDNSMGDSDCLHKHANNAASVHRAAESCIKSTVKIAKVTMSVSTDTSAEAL
Cannabinoid receptor 2 (Homo sapiens), sequence (P34972 whole entry): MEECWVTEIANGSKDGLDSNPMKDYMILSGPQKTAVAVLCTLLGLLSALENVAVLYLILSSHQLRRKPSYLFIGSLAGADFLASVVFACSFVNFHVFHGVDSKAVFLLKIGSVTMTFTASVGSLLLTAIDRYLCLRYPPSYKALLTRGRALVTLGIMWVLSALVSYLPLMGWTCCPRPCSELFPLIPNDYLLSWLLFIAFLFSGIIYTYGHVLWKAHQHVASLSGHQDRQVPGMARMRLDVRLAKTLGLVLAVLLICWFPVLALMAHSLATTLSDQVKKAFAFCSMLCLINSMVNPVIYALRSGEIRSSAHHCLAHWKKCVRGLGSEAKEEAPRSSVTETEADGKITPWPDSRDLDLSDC
Delta-type opioid receptor (Homo sapiens), sequence (P41143 whole entry): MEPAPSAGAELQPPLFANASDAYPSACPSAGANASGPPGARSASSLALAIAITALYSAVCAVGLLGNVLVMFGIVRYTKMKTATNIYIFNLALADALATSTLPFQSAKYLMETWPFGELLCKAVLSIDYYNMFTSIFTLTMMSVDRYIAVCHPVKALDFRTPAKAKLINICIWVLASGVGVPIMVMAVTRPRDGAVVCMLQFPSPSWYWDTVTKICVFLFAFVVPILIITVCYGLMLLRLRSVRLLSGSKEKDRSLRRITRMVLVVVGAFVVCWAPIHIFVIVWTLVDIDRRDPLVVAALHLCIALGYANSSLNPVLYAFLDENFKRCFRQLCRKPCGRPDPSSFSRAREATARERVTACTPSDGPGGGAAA
Mu-type opioid receptor (Homo sapiens), sequence (P35372 whole entry): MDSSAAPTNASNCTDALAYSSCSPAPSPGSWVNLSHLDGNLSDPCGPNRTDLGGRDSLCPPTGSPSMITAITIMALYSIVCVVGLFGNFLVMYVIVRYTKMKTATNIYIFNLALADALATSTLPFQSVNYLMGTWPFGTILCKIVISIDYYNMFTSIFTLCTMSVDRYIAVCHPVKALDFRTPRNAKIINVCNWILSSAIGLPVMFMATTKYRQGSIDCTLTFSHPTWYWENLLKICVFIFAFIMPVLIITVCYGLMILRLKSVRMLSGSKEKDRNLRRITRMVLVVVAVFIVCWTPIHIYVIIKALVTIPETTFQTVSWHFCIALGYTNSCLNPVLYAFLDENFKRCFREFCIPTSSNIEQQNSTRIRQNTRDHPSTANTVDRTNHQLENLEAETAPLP
Beta-2 adrenergic receptor (Homo sapiens), sequence (P07550 whole entry, looked up): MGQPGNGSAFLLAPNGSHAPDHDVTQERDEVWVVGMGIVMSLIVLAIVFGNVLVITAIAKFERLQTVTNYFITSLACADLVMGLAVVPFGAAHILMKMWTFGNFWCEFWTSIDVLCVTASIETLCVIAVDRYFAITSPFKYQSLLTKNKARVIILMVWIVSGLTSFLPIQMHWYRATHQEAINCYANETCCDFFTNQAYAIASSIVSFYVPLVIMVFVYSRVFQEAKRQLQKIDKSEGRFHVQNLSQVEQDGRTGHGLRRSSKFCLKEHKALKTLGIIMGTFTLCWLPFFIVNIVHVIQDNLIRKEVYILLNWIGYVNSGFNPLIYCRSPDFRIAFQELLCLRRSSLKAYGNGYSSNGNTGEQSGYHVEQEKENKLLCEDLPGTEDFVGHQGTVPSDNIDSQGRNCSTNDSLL
Cannabinoid receptor 1, sequence (P20272 whole entry): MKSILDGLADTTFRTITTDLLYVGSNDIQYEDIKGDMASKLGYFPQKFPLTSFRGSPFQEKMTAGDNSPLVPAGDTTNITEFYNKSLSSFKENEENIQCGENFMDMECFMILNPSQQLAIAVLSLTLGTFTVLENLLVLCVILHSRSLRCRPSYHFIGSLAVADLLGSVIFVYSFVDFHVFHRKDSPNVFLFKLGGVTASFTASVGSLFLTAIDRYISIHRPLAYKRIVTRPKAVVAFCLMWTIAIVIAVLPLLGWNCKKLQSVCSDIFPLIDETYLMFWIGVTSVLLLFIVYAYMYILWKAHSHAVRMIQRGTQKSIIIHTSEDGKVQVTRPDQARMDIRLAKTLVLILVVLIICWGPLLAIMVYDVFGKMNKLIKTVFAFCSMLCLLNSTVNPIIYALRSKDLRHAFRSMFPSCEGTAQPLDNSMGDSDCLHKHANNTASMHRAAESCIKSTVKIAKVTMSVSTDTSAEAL

Activity [1]: 0.98 | Activity [2]: 1.15 | EC50 (Cannabinoid receptor 1): 0.35 nM | Activity [3]: inactive | Activity [6]: 1.07 | Activity [7]: 0.85 | Activity [8]: 0.61 | Activity [9]: 0.59 | Activity [10]: Active | Activity [11]: 103% | Activity [12]: 0.9 | Activity [13]: 0.98 | Activity [14]: 1.24 | Activity [15]: 1.02 | Activity [16]: 110% | Activity [17]: 157%
Compound: CC(C)C[C@H](NC(=O)[C@H](Cc1ccccc1)NC(=O)[C@H](CCCCN)NC(=O)[C@H](Cc1ccccc1)NC(=O)[C@H](CC(N)=O)NC(=O)[C@@H](NC(=O)[C@@H]1CCCN1)C(C)C)C(=O)N[C@@H](CO)C(=O)N[C@@H](Cc1cnc[nH]1)C(=O)O [HEMOPRESSIN]
Activity (Rattus norvegicus [4]): Active | Activity (Rattus norvegicus [5]): Active
